Data from ChEMBL document CHEMBL3808334, “Synthesis and in vitro evaluation of novel triazine analogues as anticancer agents and their interaction studies with bovine serum albumin” (Eur J Med Chem, 2016).

Assays:
Assay type in all cases: functional
[1] = Growth inhibition of human ovarian cancer cells incubated for 48 hrs by sulforhodamine B assay; settings: Cancer cell lines
KM12 [2] = assay: Growth inhibition of human KM12 cells assessed as cell growth at 10^-7 M incubated for 48 hrs by sulforhodamine B assay; settings: KM12, 48 h, read-out: Activity
[3] = Growth inhibition of human Hs 578T cells assessed as cell growth at 10^-7 M incubated for 48 hrs by sulforhodamine B assay; settings: read-out: Activity
[4] = Growth inhibition of human HCC2998 cells assessed as cell growth at 10^-8 M incubated for 48 hrs by sulforhodamine B assay; settings: HCC 2998, 48 h, read-out: Activity
Outline: (§1)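 Cells seeded at 5,000–40,000/well according to doubling time and preincubated 24 h at 37 °C, 5% CO2. Time-zero plates were TCA-fixed. DMSO concentrate was diluted in medium with 50 µg/ml gentamicin to give five concentrations (10-fold or ½ log steps), then exposed 48 h. Cells were TCA-fixed, stained with 0.4% SRB and read at 515 nm. Percent growth was taken against time-zero and control; GI50, TGI and LC50 derived.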

[5] = Growth inhibition of human OVCAR4 cells assessed as cell growth at 10^-4 M incubated for 48 hrs by sulforhodamine B assay; settings: OVCAR-4, 48 h, read-out: Activity
NCI-H226 = assay: Growth inhibition of human NCI-H226 cells assessed as cell growth at 10^-6 M incubated for 48 hrs by sulforhodamine B assay; settings: NCI-H226, 48 h, read-out: Activity
[6] = Growth inhibition of human SKOV3 cells assessed as cell growth at 10^-5 M incubated for 48 hrs by sulforhodamine B assay; settings: SK-OV-3, 48 h, read-out: Activity
MDA-MB-468 [7] = assay: Growth inhibition of human MDA-MB-468 cells assessed as cell growth at 10^-5 M incubated for 48 hrs by sulforhodamine B assay; settings: MDA-MB-468, 48 h, read-out: Activity
[8] = Growth inhibition of human SNB75 cells assessed as cell growth at 10^-5 M incubated for 48 hrs by sulforhodamine B assay; settings: SNB-75, 48 h, read-out: Activity
[9] = Growth inhibition of human HOP62 cells assessed as cell growth at 10^-5 M incubated for 48 hrs by sulforhodamine B assay; settings: HOP-62, 48 h, read-out: Activity
[10] = Growth inhibition of human RPMI8226 cells assessed as cell growth at 10^-4 M incubated for 48 hrs by sulforhodamine B assay; settings: RPMI-8226, 48 h, read-out: Activity
[11] = Growth inhibition of human HCT15 cells assessed as cell growth at 10^-7 M incubated for 48 hrs by sulforhodamine B assay; settings: HCT-15, 48 h, read-out: Activity; outline: as §1
[12] = Growth inhibition of human HOP92 cells assessed as cell growth at 10^-8 M incubated for 48 hrs by sulforhodamine B assay; settings: HOP-92, 48 h, read-out: Activity
[13] = Growth inhibition of human Caki1 cells assessed as cell growth at 10^-5 M incubated for 48 hrs by sulforhodamine B assay; settings: CAKI-1, 48 h, read-out: Activity; outline: as §1
[14] = Growth inhibition of human SF268 cells assessed as cell growth at 10^-6 M incubated for 48 hrs by sulforhodamine B assay; settings: SF-268, 48 h, read-out: Activity
NCI-H522 = assay: Growth inhibition of human NCI-H522 cells incubated for 48 hrs by sulforhodamine B assay; settings: NCI-H522, 48 h
Outline: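 Cells were plated at 5,000–40,000 per well according to doubling time and preincubated 24 h at 37 °C in 5% CO2; time-zero plates were then TCA-fixed. Five concentrations (10-fold or ½-log dilutions, DMSO stock) were incubated 48 h. Cells were TCA-fixed, stained with 0.4% SRB and read at 515 nm. GI50 was taken where [(Ti−Tz)/(C−Tz)]×100 = 50.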

[15] = Growth inhibition of human RXF393 cells assessed as cell growth at 10^-6 M incubated for 48 hrs by sulforhodamine B assay; settings: RXF 393, 48 h, read-out: Activity
786-0 = assay: Growth inhibition of human 786-0 cells assessed as cell growth at 10 uM incubated for 48 hrs by sulforhodamine B assay; settings: 786-0, 48 h, read-out: Activity
Outline: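 One-dose screen at 10 µM final. Cells are plated at 5,000–40,000 per well according to doubling time and preincubated 24 h at 37 °C, 5% CO₂. Compound (DMSO stock diluted in medium with 50 µg/ml gentamicin) is then added for 48 h. Growth percent is read by sulforhodamine B staining, absorbance at 515 nm.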

KM12 [16] = assay: Growth inhibition of human KM12 cells assessed as cell growth at 10^-4 M incubated for 48 hrs by sulforhodamine B assay; settings: KM12, 48 h, read-out: Activity
[17] = Growth inhibition of human OVCAR4 cells assessed as cell growth at 10^-7 M incubated for 48 hrs by sulforhodamine B assay; settings: OVCAR-4, 48 h, read-out: Activity
MDA-MB-231 = assay: Growth inhibition of human MDA-MB-231 cells assessed as cell growth at 10^-8 M incubated for 48 hrs by sulforhodamine B assay; settings: MDA-MB-231, 48 h, read-out: Activity
SK-MEL-5 = assay: Growth inhibition of human SK-MEL-5 cells assessed as cell growth at 10 uM incubated for 48 hrs by sulforhodamine B assay; settings: SK-MEL-5, 48 h, read-out: Activity
MDA-MB-468 [18] = assay: Growth inhibition of human MDA-MB-468 cells assessed as cell growth at 10^-8 M incubated for 48 hrs by sulforhodamine B assay; settings: MDA-MB-468, 48 h, read-out: Activity
[19] = Growth inhibition of human RXF393 cells assessed as cell growth at 10^-8 M incubated for 48 hrs by sulforhodamine B assay; settings: RXF 393, 48 h, read-out: Activity
[20] = Growth inhibition of human Caki1 cells incubated for 48 hrs by sulforhodamine B assay; settings: CAKI-1, 48 h; outline: as §1
[21] = Growth inhibition of human OVCAR3 cells assessed as cell growth at 10^-7 M incubated for 48 hrs by sulforhodamine B assay; settings: OVCAR-3, 48 h, read-out: Activity
[22] = Growth inhibition of human TK10 cells assessed as cell growth at 10^-7 M incubated for 48 hrs by sulforhodamine B assay; settings: TK-10, 48 h, read-out: Activity
SN12C = assay: Growth inhibition of human SN12C cells assessed as cell growth at 10^-5 M incubated for 48 hrs by sulforhodamine B assay; settings: read-out: Activity
[23] = Growth inhibition of human SNB75 cells assessed as cell growth at 10 uM incubated for 48 hrs by sulforhodamine B assay; settings: SNB-75, 48 h, read-out: Activity
[24] = Growth inhibition of human MOLT4 cells assessed as cell growth at 10^-8 M incubated for 48 hrs by sulforhodamine B assay; settings: MOLT-4, 48 h, read-out: Activity
[25] = read-out: LC50 (the source's name)
[26] = read-out: pLC50 (the source's name) (converted)

Structure (SMILES): c1ccc(-c2nc(Nc3ccc(-c4nc5ccccc5[nH]4)cc3)nc(N3CCOCC3)n2)cc1
- GI50 [1]: 1.85 µM
- TGI [1]: 3.88 µM
- CC50 [1, 25]: 6.84 µM
- growth at 0.1 µM (KM12 [2]): 97%
- growth at 0.1 µM [3]: 94%
- growth at 0.01 µM [4]: 100%
- growth at 100 µM [5]: -98%
- growth at 1 µM (NCI-H226): 117%
- growth at 10 µM [6]: -62%
- growth at 10 µM (MDA-MB-468 [7]): -57%
- growth at 10 µM [8]: -88%
- growth at 10 µM [9]: -74%
- growth at 100 µM [10]: -37%
- growth at 0.1 µM [11]: 92%
- growth at 0.01 µM [12]: 93%
- growth at 10 µM [13]: -100%
- growth at 1 µM [14]: 86%
- GI50 (NCI-H522; read-out: GI50): 2.1 µM
- CC50 (NCI-H522; [25]): 7.33 µM
- TGI (NCI-H522; read-out: TGI): 3.92 µM
- GI50 (NCI-H522; read-out: pGI50 (converted)): 2.09 µM
- CC50 (NCI-H522; [26]): 7.41 µM
- TGI (NCI-H522; read-out: pTGI (converted)): 3.89 µM
- growth at 1 µM [15]: 30%
- growth at 10 µM (786-0): -88.9%
- growth at 100 µM (KM12 [16]): -86%
- growth at 0.1 µM [17]: 103%
- growth at 0.01 µM (MDA-MB-231): 97%
- growth at 10 µM (SK-MEL-5): -95.4%
- growth at 0.01 µM (MDA-MB-468 [18]): 96%
- growth at 0.01 µM [19]: 97%
- LC50 [20]: 5.06 µM
- GI50 ([20]; read-out: GI50): 1.28 µM
- TGI ([20]; read-out: TGI): 2.54 µM
- GI50 ([20]; read-out: pGI50 (converted)): 1.29 µM
- CC50 [20, 26]: 5.01 µM
- TGI ([20]; read-out: pTGI (converted)): 2.57 µM
- growth at 0.1 µM [21]: 98%
- growth at 0.1 µM [22]: 106%
- growth at 10 µM (SN12C): -60%
- growth at 10 µM [23]: -89.7%
- growth at 0.01 µM [24]: 96%
